{
  "source": "ChEMBL document CHEMBL4177580",
  "about": "“New 5-HT1A, 5HT2A and 5HT2C receptor ligands containing a picolinic nucleus: Synthesis, in vitro and in vivo pharmacological evaluation” (Bioorg Med Chem, 2017)",
  "system": "Mus musculus",
  "assay": "Antidepressant-like activity in Swiss albino mouse assessed as reduction in immobility time at 7.5 mg/kg, ip dosed 1 hr before test by forced swimming test",
  "format": "functional, organism-based",
  "in_short": "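Male Swiss albino mice (18–24 g), compound i.p. in 0.1% DMSO/0.5% methylcellulose 1 h pre-test. Porsolt swim: cylinder 25 cm high, 10 cm diameter, 10 cm water at 23–25°C, 6 min session; immobility scored over last 4 min. Blind observer; one-way ANOVA with Dunnett's; mean ± SEM.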",
  "note": "Active and inactive are the calls of the source. The calls are words filed in the database; no cut-off is given here.",
  "data": [
    {"smiles": "O=C(NCCN1CCN(c2ccc(Cl)c(Cl)c2)CC1)c1ccccn1", "values": [
      {"measurement": "Activity", "result": "Active"}
    ]}
  ]
}
